According to publication PMC9898158 (Structure (London, England : 1993), 2022):
Where a name gives a salt, the structure may show the parent alone. Read-outs that look alike come from different tables or passages of the source.

Tests used:
[1] = tested on: MDA-MB-231 CLPP−/− cells; test: Growth inhibition profiling; assay type: cell-based, human; settings: read-out: IC50 (nM), MDA-MB-231 CLPP−/−
[2] = tested on: HEK293 T-REx CLPX−/− cells; test: Growth inhibition profiling; assay type: cell-based, human; settings: read-out: IC50 (nM), HEK293 T-REx CLPX−/−
[3] = tested on: HEK293 T-REx WT cells; test: Growth inhibition profiling; assay type: cell-based, human; settings: read-out: IC50 (nM), HEK293 T-REx WT
[4] = tested on: MDA-MB-231 WT cells; test: Growth inhibition profiling; assay type: cell-based, human; settings: read-out: IC50 (nM), MDA-MB-231 WT
[5] = tested on: MDA-MB-231 CLPX−/− cells; test: Growth inhibition profiling; assay type: cell-based, human; settings: read-out: IC50 (nM), MDA-MB-231 CLPX−/−
[6] = molecular target: human ClpP (Homo sapiens, UniProt Q16740); test: Casein-FITC degradation assay; assay type: biochemical; settings: for Casein-FITC degradation h (at 2.5 μM ClpP): Hill coefficient, 2.5 μM ClpP protomer
Chain of human ClpP (Q16740 57-277): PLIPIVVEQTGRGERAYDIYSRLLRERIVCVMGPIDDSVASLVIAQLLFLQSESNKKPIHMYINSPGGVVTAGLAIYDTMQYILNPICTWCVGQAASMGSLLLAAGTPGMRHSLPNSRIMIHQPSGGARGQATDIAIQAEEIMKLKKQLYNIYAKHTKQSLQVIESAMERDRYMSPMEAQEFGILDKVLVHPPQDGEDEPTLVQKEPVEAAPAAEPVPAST

[7] = molecular target: ClpP (substrate TFAM lacking the MTS) (Homo sapiens, UniProt Q16740); test: In vitro degradation assay using TFAM; assay type: biochemical; settings: 20 μM compound, 13.5 μM TFAM, 15.5 μM ClpP, 37 °C, 0-5 h
Chain of ClpP (substrate TFAM lacking the MTS) (Q16740 57-277): as above

[8] = tested on: HEK293 T-REx CLPP−/− cells; test: Growth inhibition profiling; assay type: cell-based, human; settings: read-out: IC50 (nM), HEK293 T-REx CLPP−/−
[9] = tested on: MDA-MB-231; test: One-dose NCI-60 screen, MDA-MB-231; assay type: cell-based, human; settings: 10 μM, 48-hour exposure
[10] = tested on: MDA-MB-468; test: One-dose NCI-60 screen, MDA-MB-468; assay type: cell-based, human; settings: 10 μM, 48-hour exposure
Outline: (§1)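 Run by NCI DCTD. Cells were seeded at 5,000–40,000/well in RPMI 1640 with 5% FBS and 2 mM L-glutamine and grown 24 h at 37 °C, 5% CO2. Test compound was added at 10 μM final for 48 h, with a time-zero plate kept. Cells were fixed with cold TCA (10% final for adherent, 16% for non-adherent) and stained with 0.4% SRB. Growth was calculated from A515 at 0 and 48 h.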

[11] = tested on: COLO205; test: One-dose NCI-60 screen, COLO205; assay type: cell-based, human; settings: 10 μM, 48-hour exposure
Outline: as §1

[12] = tested on: WT and CLPP−/− MDA-MB-231 cells; test: Apoptotic onset check; assay type: cell-based, human
Outline: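 WT and CLPP−/− MDA-MB-231 cells in DMEM/F-12 with 10% FBS and 2 mM L-glutamine were exposed to 1 μM test compound or DMSO for 24 hours. Morphology was checked by light microscopy and nuclei by DAPI fluorescence. Positive control was 2 μM doxorubicin or DMSO for 72 hours. Lysates were made by sonication in Dulbecco's PBS and protein-equalized, then run on SDS-PAGE, immunoblotted on PVDF and imaged on film.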

[13] = tested on: TFAM and Grp75 levels in MDA-MB-231 CLPP−/− cells; test: Western blot of TFAM and Grp75, MDA-MB-231 CLPP−/−; assay type: cell-based, human; settings: 1 μM, 24 hours
Outline: (§2)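 MDA-MB-231 cells (WT or CLPP−/−) were grown in DMEM/F-12 with 10% FBS and 2 mM L-glutamine. They were treated for 24 hours with 1 μM test compound or 6 μM of a reference compound. Pellets were sonicated in Dulbecco's PBS and protein was equalized. TFAM and Grp75 were detected by SDS-PAGE, transfer to PVDF and western blotting, imaged by film.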

[14] = tested on: TFAM and Grp75 levels in MDA-MB-231 WT cells; test: Western blot of TFAM and Grp75, MDA-MB-231 WT; assay type: cell-based, human; settings: 1 μM, 24 hours
Outline: as §2

[15] = Homo sapiens, HEK293-T-REx, 72 h

Row | SMILES | IC50 ([1]; Homo sapiens, MDA-MB-231, 72 h) [nM] | IC50 [2, 15] [nM] | IC50 [3, 15] [nM] | IC50 ([4]; Homo sapiens, MDA-MB-231, 72 h) [nM] | IC50 ([5]; Homo sapiens, MDA-MB-231, 72 h) [nM] | Kd [6] [nM] | Casein-FITC degradation h (at 2.5 μM ClpP) [6] | IC50 [8, 15] [nM] | growth suppression [9] [%] | lethality [10] [%] | IC50 ([1]; 72 hr, SRB assay) [nM] | IC50 ([2]; 72 hr, SRB assay) [nM] | IC50 ([3]; 72 hr, SRB assay) [nM] | IC50 ([4]; 72 hr, SRB assay) [nM] | IC50 ([5]; 72 hr, SRB assay) [nM] | IC50 ([8]; 72 hr, SRB assay) [nM] | also measured
1 | N#Cc1cccc(CN2CCC3=C(C2)C(=O)N(Cc2ccc(Cl)cc2)C2=NCCN23)c1 [TR-65, 3-((4-(4-Chlorobenzyl)-5-oxo-1,2,4,5,8,9-hexahydroimidazo[1,2-a]pyrido[3,4-e]pyrimidin-7(6H)-yl)methyl)benzonitrile] | > 1000 | 11 ± 0.2 | 9.8 ± 0.3 | 9.4 ± 0.2 | 9.4 ± 0.2 | 23.3 ± 9.1 | 10.9 ± 2.5 | > 1000 | – | – | – | – | – | – | – | – | degradation of TFAM by compound-activated ClpP [7]: degradation of TFAM by TR-activated ClpP in a time-dependent manner
2 | N#Cc1cccc(CN2CCc3ncn(Cc4ccc(Br)cc4)c(=O)c3C2)c1 [TR-133, 3-([3-[(4-bromophenyl)methyl]-4-oxo-3H,4H,5H,6H,7H,8H-pyrido[4,3-d]pyrimidin-6-yl]methyl)benzonitrile] | > 1000 | 26 ± 2 | 20.7 ± 0.7 | 27.8 ± 0.4 | 29.5 ± 0.7 | 29.1 ± 7.8 | 6.2 ± 1.3 | > 1000 | – | – | – | – | – | – | – | – | –
3 | Cn1c2c(c(=O)n(Cc3ccc(Cl)cc3)c1=O)CN(Cc1cccc(C#N)c1)CC2 [TR-57, 3-((3-(4-chlorobenzyl)-1-methyl-2,4-dioxo-1,2,3,4,7,8-hexahydropyrido[4,3-d]pyrimidin-6(5H)-yl)methyl)benzonitrile] | > 1000 | 11.8 ± 0.4 | 8.9 ± 0.2 | 19.3 ± 0.2 | 19.9 ± 0.3 | 15.5 ± 12 | 9.4 ± 7.8 | > 1000 | 68 | 15 | – | – | – | – | – | – | lethality [11]: 41%
4 | COc1cccc2c1C(=O)c1c(O)c3c(c(O)c1C2=O)C[C@@](O)(C(=O)CO)C[C@@H]3O[C@H]1C[C@H](N)[C@H](O)[C@H](C)O1 [doxorubicin, doxorubicin hydrochloride, reference compound] | – | – | – | – | – | – | – | – | – | – | – | – | – | – | – | – | caspase 9 cleavage ([12]; 2 μM, 72 hrs, positive control): clearly showed caspase 9 cleavage
5 | C#Cc1cccc(CN2CCC3=C(C2)C(=O)N(Cc2ccc(Cl)cc2)C2=NCCN23)c1 [TR-27] | – | – | – | – | – | – | 8.1 ± 1.2 | – | – | – | > 1000 | 57.7 ± 3.4 | 46.1 ± 1.3 | 90.7 ± 1.7 | 98.9 ± 1.7 | > 1000 | ClpX level ([12]; 1 μM, 24 hours): reduced; signs of apoptosis (morphology, nuclear integrity, Mcl1, caspases 9, 3, 8) ([12]; 1 μM, 24 hours): absence of significant apoptosis; levels of TFAM and Grp75 [13]: unchanged; levels of TFAM and Grp75 [14]: reduced
6 | N#Cc1cccc(CN2CCc3ncn(Cc4ccc(Cl)cc4)c(=O)c3C2)c1 [TR-107] | – | – | – | – | – | – | 5.5 ± 0.7 | – | 73 | 22 | > 1000 | 27 ± 2 | 22.8 ± 0.7 | 29.4 ± 0.2 | 27.4 ± 0.8 | > 1000 | –
